Arrestin-AP2 inh = inhibitors of beta-arrestin/AP2 binding, primary screen, biochemical, GPCR trafficking, flow cytometry | beta-arrestin 1 C-terminal peptide binding to AP2 beta2-adaptin appendage (human) | AID 504490, 2011 | FITC-arrestin peptide / GST-AP2 beads; AP2 beta2 appendage carries R879A mutation | 0.31% of 340,000 active | inhibition, % at 10 µM;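 active = inhibition above a set limit, near 3 SD of compounds lacking own fluorescence, cut at about 54% in these data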
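Test system: GST-tagged AP2 beta2-adaptin appendage (R879A) on 4 µm glutathione beads; also added: fluorescein-tagged arrestin peptide at 50 nM final; timing: 12 min plus 1 h, RT; signal: flow cytometry, FL1 (488/535 nm); read-out: percent drop in bead-associated FITC signal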
UHRF1 MBD2 ctr = UHRF1 methylated DNA binding inhibitors, primary screen, counter-screen for MBD2 inhibitor project, biochemical, TR-FRET, human UHRF1, single concentration. UHRF1 binding to methylated oligo. AID 687016, 2013. 0.75% of 370,000 active. inhibition, % at 4.4 µM. E3 ubiquitin-protein ligase UHRF1 (Homo sapiens), Q96T88;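 note: UHRF1 SRA domain binding a hemimethylated CpG hairpin DNA probe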
B2AR ag = beta2AR agonists driving receptor internalization, primary screen, cell-based, FAP fluorogen, flow cytometry | Beta-2 adrenergic receptor (Homo sapiens), P07550 | response, % (test concentration not listed) | 0.43% of 340,000 active | Am2.2-beta2AR cells;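 active = response above a set limit, near 3 SD of response in nonfluorescent compounds, cut at about 42% in these data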
Rin1-Abl PPI inh = inhibitors of Rin1-Abl protein binding, primary screen, biochemical, TR-FRET | inhibition, % at 7.35 µM | 0.4% of 360,000 active | AID 588664, 2011; in the data active = inhibition above about 5%, passing the limit was not always enough
MBD2 inh = inhibitors of MBD2 binding to methylated DNA, primary screen, biochemical, TR-FRET, DNA-binding domain, human. MBD2 binding to methylated oligonucleotide. Methyl-CpG-binding domain protein 2 (Homo sapiens), Q9UBB5. 0.31% of 370,000 active. AID 686964, 2013. inhibition, % at 4.4 µM; in the data active = inhibition above about 13%
ABHD5-PLIN5 inh = ABHD5-PLIN5 interaction inhibitors, primary screen, cell lysate, split luciferase complementation, luminescence; Perilipin-5 (Homo sapiens) + 1-acylglycerol-3-phosphate O-acyltransferase ABHD5 (Homo …; Split G. princeps luciferase complementation, 4 h; inhibition, % at 4 µM; 0.78% of 360,000 active;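 active = inhibition above the mean inhibition across every tested compound plus 3 SD, cut at about 22% in these data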
UHRF1 DNA bind = UHRF1 methylated DNA binding inhibitors, counter-screen for MBD2 inhibitor project, biochemical, TR-FRET, human UHRF1; shares compounds with MBD2 inh; UHRF1 binding to methylated oligonucleotide; inhibition, % at 4.4 µM; 25% of 1,000 active;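 note: UHRF1 SRA domain binding a labeled hemimethylated CpG hairpin DNA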
MBD2 confirm = inhibitors of MBD2 binding to methylated DNA, confirmation, biochemical, TR-FRET, DNA-binding domain, human; shares compounds with MBD2 inh; TR-FRET MBD2-DBD binding to methylated oligonucleotide; inhibition, % at 4.4 µM; 26% of 1,000 active; AID 720531, 2013; in the data active = inhibition above about 14%
Each line names hits and unclear results; the compound was inactive in the other large screens (follow-up assays come after a bar, where shown). The list is not random: actives were taken first. Their share in the collection is about 2.5%. Cut-off read from the data, not from the text of the source, unless noted: active = inhibition above about 21%; inactive = the rest.

O=C(COC(=O)c1ccc(O)cc1O)NC1CCCCCC1	MBD2 inh 20 | UHRF1 DNA bind inactive | MBD2 confirm inactive
COC(=O)C1=C(C)N(Cc2ccc(C(F)(F)F)cc2)C(=NCc2ccc(OC)cc2)NC1c1ccccc1C(F)(F)F (stereo not drawn)	none (no result: Arrestin-AP2 inh, B2AR ag, Rin1-Abl PPI inh, ABHD5-PLIN5 inh)
COC(=O)Cc1nnn2c1[C@H](C)[C@H](c1cccc(OC)c1OC)OCC2	UHRF1 MBD2 ctr 26, MBD2 inh 16 (no result: Arrestin-AP2 inh, B2AR ag, Rin1-Abl PPI inh, ABHD5-PLIN5 inh) | UHRF1 DNA bind inactive | MBD2 confirm inactive
O=C(O)CN1CCNCCN(CC(=O)O)CCNCC1	none
COC(=O)C1CN(C2CC2)CCS(=O)(=O)N1Cc1cn(Cc2ccc(C)cc2)nn1 (stereo not drawn)	none (no result: Arrestin-AP2 inh, B2AR ag, Rin1-Abl PPI inh, ABHD5-PLIN5 inh)
CC(C)C(NS(=O)(=O)c1cccc2nsnc12)C(=O)N1CCn2c1nc1ccccc12 (stereo not drawn)	MBD2 inh 14 | UHRF1 DNA bind inactive | MBD2 confirm inactive
O=C(O)CC1CC(O)CCC1=O (stereo not drawn)	MBD2 inh 28 (no result: Arrestin-AP2 inh, B2AR ag) | UHRF1 DNA bind inactive | MBD2 confirm inactive
CCOc1ccc(Oc2c(Cl)c(Br)nn(Cc3cccc4ccccc34)c2=O)cc1	none (no result: Arrestin-AP2 inh, B2AR ag, Rin1-Abl PPI inh, ABHD5-PLIN5 inh)
CN(C(=O)c1ccc(NC(=O)Cc2ccc(NC(=O)C3CCN(C(=O)C4CCC4)CC3)cc2)cc1)C1CCCC1	none
COc1cccc(C(=O)Nc2ccccc2NC(=O)c2cccc(OC)c2)c1	none
COC(=O)C[C@H]1CC[C@@H]2[C@@H](COc3ccc(NC(=O)c4ccno4)cc3C(=O)N2C)O1	none (no result: Arrestin-AP2 inh, B2AR ag, Rin1-Abl PPI inh, ABHD5-PLIN5 inh)
Cc1ccc(-n2nc3c(c2NC(=O)c2cccs2)CS(=O)(=O)C3)c(C)c1	MBD2 inh 15 | UHRF1 DNA bind inactive | MBD2 confirm inactive
COc1cccc(NC(=O)Nc2c(-c3ccc(F)cc3)nc3ncccn23)c1	none (no result: Arrestin-AP2 inh, B2AR ag, Rin1-Abl PPI inh, ABHD5-PLIN5 inh)
CC(C)C[C@@H]1COc2cc(N3CCCC3)ccc2S(=O)(=O)N1C	none (no result: Arrestin-AP2 inh, B2AR ag, Rin1-Abl PPI inh, ABHD5-PLIN5 inh)
N=C1C(c2nc3ccccc3s2)=C(O)CN1NC(=O)c1c[nH]c2ccccc12	MBD2 inh 15 | UHRF1 DNA bind inactive | MBD2 confirm 22
CCCc1ccc(C(=O)NNC(=O)c2ccc(Br)cc2)cc1	MBD2 inh 15 | UHRF1 DNA bind inactive | MBD2 confirm inactive
CCn1c(SCC(=O)c2ccc(O)c(O)c2)nnc1-c1ccc(C)cc1	UHRF1 MBD2 ctr 44, MBD2 inh 15 | UHRF1 DNA bind inactive | MBD2 confirm inactive
CCc1cc(=O)oc2cc(C)c(CN3CCCC3)c(O)c12	UHRF1 MBD2 ctr 32, MBD2 inh 15 | UHRF1 DNA bind inactive | MBD2 confirm inactive
Cc1nn(CCC(=O)NNC(=O)Nc2ccc(Cl)cc2)c(C)c1[N+](=O)[O-]	none (no result: Arrestin-AP2 inh, B2AR ag, Rin1-Abl PPI inh, ABHD5-PLIN5 inh)
CCN(C(=O)COC(=O)/C=C/c1cccc(Br)c1)C1CCS(=O)(=O)C1 (stereo not drawn)	UHRF1 MBD2 ctr 28, MBD2 inh 16 | UHRF1 DNA bind inactive | MBD2 confirm inactive
CC(=O)Nc1sc2c(c1-c1nc3ccccc3s1)CN(C(C)C)C2	MBD2 inh 14 (no result: Arrestin-AP2 inh, B2AR ag, Rin1-Abl PPI inh, ABHD5-PLIN5 inh) | UHRF1 DNA bind inactive | MBD2 confirm 29
O=c1ccc2cc(O)c(O)cc2o1	UHRF1 MBD2 ctr 94, MBD2 inh 71 | UHRF1 DNA bind inactive | MBD2 confirm inactive
CC(=O)Nc1c2c(nn1-c1ccc(C)cc1)CS(=O)(=O)C2	MBD2 inh 70 | UHRF1 DNA bind inactive | MBD2 confirm inactive
O=C(NCc1cccs1)C1CCCN(S(=O)(=O)c2ccccc2)C1 (stereo not drawn)	none (no result: Arrestin-AP2 inh, B2AR ag, Rin1-Abl PPI inh, ABHD5-PLIN5 inh)
CC1CCCN(C(=O)COC(=O)Cc2c[nH]c3ccccc23)C1 (stereo not drawn)	none
